# Reference: ChEMBL document CHEMBL1629579, “Correlating echinocandin MIC and kinetic inhibition of fks1 mutant glucan synthases for Candida albicans: implications for interpretive breakpoints” (Antimicrob Agents Chemother, 2009)
# Numbered stars: 1 amine (or outer) side, 2 acyl side, 3 side chain; on linkers, the order of the positions; unused ones are H or OH. Bridge positions count the residues as written; N and C are the ends. Square brackets hold non-standard residues; d marks the D form. Peptide text beside a SMILES is read from it. * marks the point of attachment. hTyr(3S-OH,4S-OH,3'-OSO3H) = N[C@H](C(=O)O)[C@H](O)[C@@H](O)c1ccc(O)c(OS(=O)(=O)O)c1; Orn(4R-OH,5R-OH) = O=C([C@H](C[C@@H](O)[C@@H](O)N[*:3])N[*:1])[*:2]; Pro(3S-OH,4S-Me) = C[C@H]1CN[C@H](C(=O)O)[C@H]1O; X1 = CCCCCOc1ccc(-c2cc(-c3ccc(C(=O)*)cc3)no2)cc1; Gln(3R-OH) = NC(=O)C[C@@H](O)[C@H](N)C(=O)O; Hyp = O=C(O)[C@@H]1C[C@@H](O)CN1
# Tests used:
# Candida albicans [1] = assay: Antimicrobial activity against Candida albicans 90028 by M27-A3 method in presence of 50% human serum; type: functional
# How it was run: (§1)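 Broth microdilution per CLSI M27-A3 in RPMI 1640, done in triplicate on three separate days. Each strain was tested with and without 50% human serum. C. krusei ATCC 6258 and C. parapsilosis ATCC 22019 served as QC strains. Arithmetic means are reported, and geometric means were used for comparison.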
# Candida albicans [2] = assay: Antimicrobial activity against Candida albicans 119 harboring FKS1 T1921C mutant gene and FKS1 hotspot1 F641L mutant gene by M27-A3 method in presence of 50% human serum; type: functional; how it was run: as §1
# [3] = Inhibition of Candida albicans 149 1,3-beta-D-glucan synthase subunit FKS1p G1942T mutant
# How it was run: (§2)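 Enzyme is product-entrapped 1,3-β-D-glucan synthase, enriched from membranes of each strain grown at 37°C with shaking in YPD broth to early stationary phase. Filtration polymerization assay uses [3H]UDPG, started by adding enzyme and run 60 min at 25°C. Echinocandins are added as serial dilutions, with 1% DMSO controls for anidulafungin. IC50 is from a variable-slope sigmoidal fit; values are triplicate arithmetic means.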
# Candida albicans [4] = assay: Activity at Candida albicans 5415 1,3-beta-D-glucan synthase subunit FKS1p T1933C mutant
# How it was run: (§3)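 Product-entrapped 1,3-β-D-glucan synthase from cells grown in YPD at 37°C to early stationary phase. Wells held 50 mM HEPES pH 7.5, 10% glycerol, 1.5 mg/ml BSA, 25 mM KF, 1 mM EDTA, 25 μM GTP-γ-S, 1 μg enzyme and [3H]UDPG (0.015–2 mM). Reactions ran 60 min at 25°C. Vmax and Km came from Lineweaver-Burke plots, in triplicate.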
# [5] = Inhibition of Candida albicans 2762 1,3-beta-D-glucan synthase subunit FKS1p T1922C mutant; how it was run: as §2
# Candida albicans [6] = assay: Activity at Candida albicans 1002 1,3-beta-D-glucan synthase subunit FKS1p
# How it was run: (§4)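 Glucan synthase from cells grown at 37°C with vigorous shaking to early stationary phase in YPD. Membrane enzyme enriched by product entrapment. Serial echinocandin dilutions; ANF controls held 1% DMSO. Reaction started by adding enzyme, run 60 min at 25°C in a filtration polymerization assay, stopped on ice. IC50 from a variable-slope sigmoidal fit; means of three repetitions on separate days.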
# Candida albicans [7] = assay: Antimicrobial activity against Candida albicans SC5314 by M27-A3 method; type: functional
# How it was run: (§5)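 Broth microdilution per CLSI M27-A3 in RPMI 1640, with and without 50% human serum, in triplicate. C. krusei ATCC 6258 and C. parapsilosis ATCC 22019 served as quality-control strains. MIC reported as arithmetic mean of three repetitions on separate days.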
# Candida albicans SC5314 = assay: Activity at Candida albicans SC5314 1,3-beta-D-glucan synthase subunit FKS1p; how it was run: as §4
# Candida albicans [8] = assay: Antimicrobial activity against Candida albicans 119 harboring FKS1 T1921C mutant gene and FKS1 hotspot1 F641L mutant gene by M27-A3 method; type: functional; how it was run: as §1
# Candida albicans [9] = assay: Antimicrobial activity against Candida albicans 3795 by M27-A3 method in presence of 50% human serum; type: functional; how it was run: as §1
# [10] = Inhibition of Candida albicans 36082 1,3-beta-D-glucan synthase subunit FKS1p; how it was run: as §2
# Candida albicans [11] = assay: Antimicrobial activity against Candida albicans 177 harboring FKS1 T1922C mutant gene and FKS1 hotspot1 F641S mutant gene by M27-A3 method in presence of 50% human serum; type: functional; how it was run: as §1
# [12] = Inhibition of Candida albicans 121 1,3-beta-D-glucan synthase subunit FKS1p G4082A mutant; how it was run: as §2
# Candida albicans [13] = assay: Activity at Candida albicans 149 1,3-beta-D-glucan synthase subunit FKS1p G1942T mutant; how it was run: as §3
# Candida albicans [14] = assay: Antimicrobial activity against Candida albicans 205 harboring FKS1 T1933C mutant gene and FKS1 hotspot1 S645P mutant gene by M27-A3 method; type: functional; how it was run: as §1
# Candida albicans [15] = assay: Antimicrobial activity against Candida albicans 1002 by M27-A3 method in presence of 50% human serum; type: functional; how it was run: as §1
# Candida albicans [16] = assay: Antimicrobial activity against Candida albicans 90028 by M27-A3 method; type: functional; how it was run: as §5
# [17] = Inhibition of Candida albicans 122 1,3-beta-D-glucan synthase subunit FKS1p C1946A mutant; how it was run: as §2
# Candida albicans [18] = assay: Antimicrobial activity against Candida albicans 89 harboring FKS1 C1934A mutant gene and FKS1 hotspot1 S645Y mutant gene by M27-A3 method in presence of 50% human serum; type: functional; how it was run: as §1
# Candida albicans [19] = assay: Activity at Candida albicans 36082 1,3-beta-D-glucan synthase subunit FKS1p; how it was run: as §4
# Candida albicans [20] = assay: Antimicrobial activity against Candida albicans 90 harboring FKS1 G4082R mutant gene and FKS1 hotspot2 R1361R/H mutant gene by M27-A3 method; type: functional; how it was run: as §1
# Candida albicans [21] = assay: Antimicrobial activity against Candida albicans 194 harboring FKS1 C1934T/G4082R mutant gene and FKS1 hotspot1 S645F mutant gene and FKS1 hotspot2 R1361R/H mutant gene by M27-A3 method in presence of 50% human serum; type: functional; how it was run: as §1
# Candida albicans [22] = assay: Antimicrobial activity against Candida albicans 85 harboring FKS1 C1934T mutant gene and FKS1 hotspot1 S645F mutant gene by M27-A3 method in presence of 50% human serum; type: functional; how it was run: as §1
# Candida albicans [23] = assay: Antimicrobial activity against Candida albicans 121 harboring FKS1 G4082A mutant gene and FKS1 hotspot2 R1361H mutant gene by M27-A3 method in presence of 50% human serum; type: functional; how it was run: as §1
# [24] = Inhibition of Candida albicans 3107 1,3-beta-D-glucan synthase subunit FKS1p; how it was run: as §2
# [25] = Inhibition of Candida albicans A15-10 1,3-beta-D-glucan synthase subunit FKS1p T1933C mutant; how it was run: as §2
# Candida albicans [26] = assay: Activity at Candida albicans 3795 1,3-beta-D-glucan synthase subunit FKS1p; how it was run: as §4
# Candida albicans [27] = assay: Activity at Candida albicans 89 1,3-beta-D-glucan synthase subunit FKS1p C1934A mutant; how it was run: as §3
# Candida albicans [28] = assay: Antimicrobial activity against Candida albicans SC5314 by M27-A3 method in presence of 50% human serum; type: functional; how it was run: as §1
# Candida albicans [29] = assay: Activity at Candida albicans 205 1,3-beta-D-glucan synthase subunit FKS1p T1933C mutant; how it was run: as §3
# [30] = Inhibition of Candida albicans 5415 1,3-beta-D-glucan synthase subunit FKS1p T1933C mutant; how it was run: as §2
# Candida albicans [31] = assay: Antimicrobial activity against Candida albicans 205 harboring FKS1 T1933C mutant gene and FKS1 hotspot1 S645P mutant gene by M27-A3 method in presence of 50% human serum; type: functional; how it was run: as §1
smiles,measurement,setting,value
"CCCCCOc1ccc(-c2cc(-c3ccc(C(=O)N[C@H]4C[C@@H](O)[C@@H](O)NC(=O)[C@@H]5[C@@H](O)[C@@H](C)CN5C(=O)[C@H]([C@H](O)CC(N)=O)NC(=O)[C@H]([C@H](O)[C@@H](O)c5ccc(O)c(OS(=O)(=O)O)c5)NC(=O)[C@@H]5C[C@@H](O)CN5C(=O)[C@H]([C@@H](C)O)NC4=O)cc3)no2)cc1 [MICAFUNGIN] (X1-[Orn(4R-OH,5R-OH)]T[Hyp][hTyr(3S-OH,4S-OH,3'-OSO3H)][Gln(3R-OH)][Pro(3S-OH,4S-Me)]; lactam 1-C)",MIC,Candida albicans [1],0.5 mg/L
same,MIC,Candida albicans [2],8 mg/L
same,IC50,[3],0.3755 mg/L
same,Ki,[3],0.48923 mg/L
same,Km,Candida albicans [4],98 µM
same,Vmax,Candida albicans [4],3.12 nmol/min
same,IC50,[5],1.693 mg/L
same,Ki,[5],1.44788 mg/L
same,Km,Candida albicans [6],122 µM
same,Vmax,Candida albicans [6],5.8 nmol/min
same,MIC,Candida albicans [7],0.05 mg/L
same,Km,Candida albicans SC5314,125 µM
same,Vmax,Candida albicans SC5314,6.72 nmol/min
same,MIC,Candida albicans [8],0.33 mg/L
same,MIC,Candida albicans [9],0.5 mg/L
same,IC50,[10],0.0102 mg/L
same,Ki,[10],0.02353 mg/L
same,MIC,Candida albicans [11],16 mg/L
same,IC50,[12],0.4982 mg/L
same,Ki,[12],0.84048 mg/L
same,Km,Candida albicans [13],32 µM
same,Vmax,Candida albicans [13],1.22 nmol/min
same,MIC,Candida albicans [14],4 mg/L
same,MIC,Candida albicans [15],0.5 mg/L
same,MIC,Candida albicans [16],0.03 mg/L
same,IC50,[17],0.9246 mg/L
same,Ki,[17],2.58853 mg/L
same,MIC,Candida albicans [18],8 mg/L
same,Km,Candida albicans [19],89 µM
same,Vmax,Candida albicans [19],5.87 nmol/min
same,MIC,Candida albicans [20],0.5 mg/L
same,MIC,Candida albicans [21],8 mg/L
same,MIC,Candida albicans [22],8 mg/L
same,MIC,Candida albicans [23],8 mg/L
same,IC50,[24],0.01472 mg/L
same,Ki,[24],0.04187 mg/L
same,IC50,[25],1.194 mg/L
same,Ki,[25],2.2495 mg/L
same,Km,Candida albicans [26],88 µM
same,Vmax,Candida albicans [26],6.63 nmol/min
same,Km,Candida albicans [27],61 µM
same,Vmax,Candida albicans [27],2.51 nmol/min
same,MIC,Candida albicans [28],0.5 mg/L
same,Km,Candida albicans [29],116 µM
same,Vmax,Candida albicans [29],5.54 nmol/min
same,IC50,[30],1.254 mg/L
same,Ki,[30],2.75301 mg/L
same,MIC,Candida albicans [31],8 mg/L
